Legend:
[1] = target: 5-hydroxytryptamine receptor 4 (Rattus norvegicus) (UniProt Q62758); assay: Antagonistic activity by ability to block serotonin induced relaxation (mediated by activation of 5-hydroxytryptamine 4 receptor) in carbamylcholine (10e-6 M) contracted esophagus at a concentration of 10e-7 M.; format: functional, tissue-based
In short: (§1)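 Isolated rat esophagus precontracted with carbamylcholine (10^-6 M). Tissue was challenged with serotonin (1 µM) in the presence of the antagonist at a given concentration or of vehicle. Relaxation was recorded as % relaxation to 10^-6 M 5-HT, given as mean ± SEM with the number of determinations.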

[2] = target: 5-hydroxytryptamine receptor 4 (Rattus norvegicus) (UniProt Q62758); assay: Antagonistic activity of compound was evaluated by ability to block serotonin induced relaxation (mediated by activation of 5-hydroxytryptamine 4 receptor) in carbamylcholine (10e-6 M) contracted esophagus at a concentration of 3*10e-7 M.; format: functional
In short: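 Isolated rat esophagus precontracted with carbamylcholine (10^-6 M), then challenged with serotonin (1 μM) in the presence of antagonist at the stated concentration or vehicle. Read-out is % relaxation to serotonin, given as mean ± SEM with the number of determinations.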

[3] = target: 5-hydroxytryptamine receptor 4 (Rattus norvegicus) (UniProt Q62758); assay: Antagonistic activity evaluated by ability to block serotonin induced relaxation via 5-hydroxytryptamine 4 receptor) in carbamylcholine (10e-6 M) contracted esophagus at a concentration of 0.1 mg/kg (p.o.); format: functional, organism-based; design: dose 0.1 mg/kg
In short: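 Rats were dosed with the antagonist by oral gavage. Esophagus was removed 3 h after dosing and challenged ex vivo with serotonin. Read-out was % relaxation of the carbamylcholine-contracted tissue to 10^-6 M 5-HT, given as mean ± SEM with the number of determinations.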

[4] = target: Adrenergic receptor alpha-1 (Rattus norvegicus) (UniProt P15823+P23944+P43140); assay: Affinity for the alpha-1 adrenergic receptor determined by the displacement of [3H]prazosin from rat whole brain tissue.; format: tissue-based
[5] = target: 5-hydroxytryptamine receptor 4 (Rattus norvegicus) (UniProt Q62758); assay: Antagonistic activity by ability to block serotonin induced relaxation (mediated by activation of 5-hydroxytryptamine 4 receptor) in carbamylcholine (10e-6 M) contracted esophagus at a concentration of 10e-6 M.; format: functional, tissue-based; in short: as §1

5-hydroxytryptamine receptor 4 (Rattus norvegicus), sequence (Q62758 whole entry): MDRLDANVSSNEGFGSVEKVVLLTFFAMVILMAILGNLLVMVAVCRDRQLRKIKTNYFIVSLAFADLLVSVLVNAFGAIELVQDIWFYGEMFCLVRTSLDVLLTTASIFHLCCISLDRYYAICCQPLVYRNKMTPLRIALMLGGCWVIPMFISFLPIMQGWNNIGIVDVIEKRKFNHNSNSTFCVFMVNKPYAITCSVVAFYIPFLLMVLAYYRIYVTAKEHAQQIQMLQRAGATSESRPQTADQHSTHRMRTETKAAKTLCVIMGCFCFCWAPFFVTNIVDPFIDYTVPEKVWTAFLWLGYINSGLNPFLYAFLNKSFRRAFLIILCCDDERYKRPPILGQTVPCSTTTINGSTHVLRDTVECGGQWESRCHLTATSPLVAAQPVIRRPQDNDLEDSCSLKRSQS

Compound: CC(C)n1nc(C(=O)NCCCN2CCCCC2)c2ccccc21
- Relaxation [1]: 27.3%
- Relaxation [2]: 14.3%
- Relaxation [3]: 15%
- pKi [4]: < 4.5
- Relaxation [5]: 6.3%

— ChEMBL document CHEMBL1131384, “Synthesis and structure-activity relationships of potent and orally active 5-HT4 receptor antagonists: indazole and benzimidazolone derivatives” (J Med Chem, 1998)
